Measurements published in ChEMBL document CHEMBL1641431, “Triazoloquinazolinediones as novel high affinity ligands for the benzodiazepine site of GABA(A) receptors” (Bioorg Med Chem, 2011).
Values belong to the compound of their own block, whether it stands above or below them.

Assays:
[1] = Displacement of [3H]flumazenil form benzodiazepine-binding site of GABA(A) receptor in rat cortical membrane after 30 mins by glass fiber filtration assay; type: cell membranes; details: in the assay text read “after 40 mins” for “after 30 mins”
Summary of the method: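 Rat cortex homogenized in 30 mM Tris–HCl pH 7.4, washed by 27,000g spins, held at 37 °C for 30 min, stored at −20 °C. Membranes (1 mg original tissue/0.55 mL) in 50 mM Tris–citrate pH 7.1 with 1 nM final [3H]flumazenil, 40 min at 0–4 °C. GF/C filtration. Nonspecific binding with 1 µM clonazepam. IC50 from 4–6 concentrations; Ki = IC50/(1+L/KD).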

[2] = target: T1, GABA-A receptor; alpha-1/beta-3/gamma-2 (Homo sapiens, UniProt P14867+P18507+P28472); assay: Displacement of [3H]flumazenil human recombinant alpha1beta3gamma2 GABA(A) receptor expressed in HEK293 cells after 30 mins by glass fiber filtration assay; type: cell-based; details: in the assay text read “after 40 mins” for “after 30 mins”
T1 sequence (P14867 whole entry): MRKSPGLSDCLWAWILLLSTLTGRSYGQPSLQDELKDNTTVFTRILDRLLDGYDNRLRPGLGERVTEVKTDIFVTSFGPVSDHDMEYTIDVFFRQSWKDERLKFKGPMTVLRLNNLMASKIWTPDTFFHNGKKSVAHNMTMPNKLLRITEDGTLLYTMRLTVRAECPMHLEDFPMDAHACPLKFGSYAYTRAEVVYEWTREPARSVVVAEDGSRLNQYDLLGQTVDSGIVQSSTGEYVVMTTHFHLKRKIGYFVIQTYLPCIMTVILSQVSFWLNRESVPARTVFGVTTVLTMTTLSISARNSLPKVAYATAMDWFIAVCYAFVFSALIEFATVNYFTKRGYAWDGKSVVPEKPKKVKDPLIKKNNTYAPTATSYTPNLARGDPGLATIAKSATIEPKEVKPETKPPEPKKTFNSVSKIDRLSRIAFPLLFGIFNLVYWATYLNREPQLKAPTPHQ
T1 sequence (P18507 whole entry): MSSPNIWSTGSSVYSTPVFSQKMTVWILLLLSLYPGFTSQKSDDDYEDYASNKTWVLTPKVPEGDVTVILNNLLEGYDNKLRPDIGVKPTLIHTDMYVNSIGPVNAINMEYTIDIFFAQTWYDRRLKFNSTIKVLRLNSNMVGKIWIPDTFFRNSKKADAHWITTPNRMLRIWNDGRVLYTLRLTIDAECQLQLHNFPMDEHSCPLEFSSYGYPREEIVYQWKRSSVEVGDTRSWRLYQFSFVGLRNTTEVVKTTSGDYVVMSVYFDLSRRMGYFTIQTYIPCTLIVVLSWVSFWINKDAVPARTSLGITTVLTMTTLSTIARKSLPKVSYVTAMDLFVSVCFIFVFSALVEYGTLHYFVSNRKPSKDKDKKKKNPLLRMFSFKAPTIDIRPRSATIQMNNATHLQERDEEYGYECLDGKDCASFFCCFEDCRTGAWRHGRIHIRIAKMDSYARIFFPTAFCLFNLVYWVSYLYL
T1 sequence (P28472 whole entry): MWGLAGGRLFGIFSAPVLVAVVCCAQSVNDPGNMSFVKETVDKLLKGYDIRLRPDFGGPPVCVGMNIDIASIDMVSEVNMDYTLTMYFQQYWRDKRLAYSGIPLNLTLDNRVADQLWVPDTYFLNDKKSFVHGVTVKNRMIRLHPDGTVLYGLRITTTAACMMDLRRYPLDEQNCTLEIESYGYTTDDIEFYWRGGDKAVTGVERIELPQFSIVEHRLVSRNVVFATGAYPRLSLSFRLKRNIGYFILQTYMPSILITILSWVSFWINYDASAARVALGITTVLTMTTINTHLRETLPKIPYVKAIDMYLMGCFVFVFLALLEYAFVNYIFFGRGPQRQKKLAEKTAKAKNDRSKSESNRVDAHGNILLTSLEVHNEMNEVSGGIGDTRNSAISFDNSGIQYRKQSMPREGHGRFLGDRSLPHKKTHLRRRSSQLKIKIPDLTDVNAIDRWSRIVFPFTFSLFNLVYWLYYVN
Summary of the method: (§1)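 HEK cell membranes carrying human receptors in 50 mM Tris–citrate pH 7.1 with 1 nM final [3H]flumazenil, incubated 40 min on ice (0–4 °C). Filtered on GF/C and washed with ice-cold buffer. Clonazepam 1 µM final defined nonspecific binding. IC50 from 4–6 test concentrations, converted by Ki = IC50/(1+L/KD). Mean ± SD of three determinations.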

[3] = species on record: Homo sapiens; assay: Selectivity ratio of Ki for human recombinant alpha3beta3gamma2 GABA(A) receptor to Ki for human recombinant alpha1beta3gamma2 GABA(A) receptor
Summary of the method: (§2)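 Ratio of the Ki at the named subtype to the Ki at α1β3γ2. Both Ki values come from [3H]flumazenil (1 nM) displacement on membranes of HEK cells with human receptors, run 40 min at 0–4 °C with GF/C filtration. Ki = IC50/(1+L/KD).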

[4] = target: T2, GABA-A receptor; alpha-2/beta-3/gamma-2 (Homo sapiens, UniProt P18507+P28472+P47869); assay: Displacement of [3H]flumazenil human recombinant alpha2beta3gamma2 GABA(A) receptor expressed in HEK293 cells after 30 mins by glass fiber filtration assay; type: cell-based; details: in the assay text read “after 40 mins” for “after 30 mins”; summary of the method: as §1
T2 sequence (P18507 whole entry): T1 sequence (P18507 whole entry)
T2 sequence (P28472 whole entry): T1 sequence (P28472 whole entry)
T2 sequence (P47869 whole entry): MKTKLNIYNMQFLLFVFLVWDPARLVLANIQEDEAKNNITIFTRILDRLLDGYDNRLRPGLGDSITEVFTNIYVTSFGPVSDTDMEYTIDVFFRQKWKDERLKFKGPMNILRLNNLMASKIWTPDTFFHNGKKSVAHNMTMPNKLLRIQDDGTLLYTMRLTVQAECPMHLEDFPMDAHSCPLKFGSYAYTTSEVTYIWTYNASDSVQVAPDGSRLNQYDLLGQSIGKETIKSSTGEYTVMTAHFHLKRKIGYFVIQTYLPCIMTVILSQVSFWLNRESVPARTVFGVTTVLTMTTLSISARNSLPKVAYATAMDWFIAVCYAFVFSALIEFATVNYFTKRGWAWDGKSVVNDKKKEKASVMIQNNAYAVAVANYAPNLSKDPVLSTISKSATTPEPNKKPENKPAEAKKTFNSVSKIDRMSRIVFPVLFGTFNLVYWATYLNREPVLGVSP

[5] = target: T3, GABA-A receptor; alpha-3/beta-3/gamma-2 (Homo sapiens, UniProt P18507+P28472+P34903); assay: Displacement of [3H]flumazenil human recombinant alpha3beta3gamma2 GABA(A) receptor expressed in HEK293 cells after 30 mins by glass fiber filtration assay; type: cell-based; details: in the assay text read “after 40 mins” for “after 30 mins”; summary of the method: as §1
T3 sequence (P18507 whole entry): T1 sequence (P18507 whole entry)
T3 sequence (P28472 whole entry): T1 sequence (P28472 whole entry)
T3 sequence (P34903 whole entry): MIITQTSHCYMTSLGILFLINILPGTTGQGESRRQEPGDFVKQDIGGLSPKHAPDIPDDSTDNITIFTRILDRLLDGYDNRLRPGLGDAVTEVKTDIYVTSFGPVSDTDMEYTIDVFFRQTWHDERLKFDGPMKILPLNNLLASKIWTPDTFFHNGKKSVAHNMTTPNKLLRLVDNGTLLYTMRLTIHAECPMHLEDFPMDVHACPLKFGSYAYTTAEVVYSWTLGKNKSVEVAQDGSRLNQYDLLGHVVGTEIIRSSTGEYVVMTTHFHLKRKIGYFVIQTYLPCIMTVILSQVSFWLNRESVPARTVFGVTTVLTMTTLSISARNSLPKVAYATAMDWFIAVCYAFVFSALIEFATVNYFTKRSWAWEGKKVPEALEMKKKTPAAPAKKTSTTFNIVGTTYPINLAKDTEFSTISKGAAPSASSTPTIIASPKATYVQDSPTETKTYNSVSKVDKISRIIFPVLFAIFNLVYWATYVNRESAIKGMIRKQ

[6] = target: T4, GABA-A receptor; alpha-5/beta-3/gamma-2 (Homo sapiens, UniProt P18507+P28472+P31644); assay: Displacement of [3H]flumazenil human recombinant alpha5beta3gamma2 GABA(A) receptor expressed in HEK293 cells after 30 mins by glass fiber filtration assay; type: cell-based; details: in the assay text read “after 40 mins” for “after 30 mins”; summary of the method: as §1
T4 sequence (P18507 whole entry): T1 sequence (P18507 whole entry)
T4 sequence (P28472 whole entry): T1 sequence (P28472 whole entry)
T4 sequence (P31644 whole entry): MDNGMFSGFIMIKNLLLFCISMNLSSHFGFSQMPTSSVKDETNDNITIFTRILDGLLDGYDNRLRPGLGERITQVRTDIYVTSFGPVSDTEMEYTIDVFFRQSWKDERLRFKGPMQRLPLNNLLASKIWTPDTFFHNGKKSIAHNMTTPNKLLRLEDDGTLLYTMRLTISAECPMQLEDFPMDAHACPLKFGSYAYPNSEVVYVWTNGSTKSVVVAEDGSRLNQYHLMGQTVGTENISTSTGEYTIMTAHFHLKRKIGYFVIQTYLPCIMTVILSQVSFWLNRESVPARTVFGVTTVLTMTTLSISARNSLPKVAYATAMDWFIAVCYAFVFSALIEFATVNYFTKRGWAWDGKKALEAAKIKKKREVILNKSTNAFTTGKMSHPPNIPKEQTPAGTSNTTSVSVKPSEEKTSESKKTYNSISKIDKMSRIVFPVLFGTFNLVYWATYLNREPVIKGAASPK

[7] = species on record: Homo sapiens; assay: Selectivity ratio of Ki for human recombinant alpha5beta3gamma2 GABA(A) receptor to Ki for human recombinant alpha1beta3gamma2 GABA(A) receptor; summary of the method: as §2
[8] = species on record: Homo sapiens; assay: Selectivity ratio of Ki for human recombinant alpha2beta3gamma2 GABA(A) receptor to Ki for human recombinant alpha1beta3gamma2 GABA(A) receptor; summary of the method: as §2

SMILES: Cc1ccc(-n2nc3c4cc(C#Cc5ccccc5)ccc4[nH]c(=O)n3c2=O)cc1
Ki [1]: 40 nM

SMILES: Cc1ccc(-n2nc3c4cc(CCc5ccc(Oc6ccccc6)cc5)ccc4[nH]c(=O)n3c2=O)cc1
Ki [1]: 123 nM

SMILES: Cc1ccc(-n2nc3c4cc(Cc5cccc(F)c5)ccc4[nH]c(=O)n3c2=O)cc1
Ki [1]: 2.1 nM

SMILES: Cc1ccc2[nH]c(=O)n3c(=O)n(-c4ccccc4)nc3c2c1
Ki [2]: 0.43 nM | Ki [1]: 0.62 nM | Ki [4]: 1 nM | Ki [5]: 1.3 nM | Ratio Ki [8]: 2

SMILES: O=c1[nH]c2ccc(Br)cc2c2nn(-c3ccccc3)c(=O)n12
Ki [1]: 0.24 nM

SMILES: Cc1ccc(-n2nc3c4cc(CCC(=O)O)ccc4[nH]c(=O)n3c2=O)cc1
Ki [1]: 1.4 nM

SMILES: Cc1ccc(-n2nc3c4cc(CCc5ccc(-c6ccccc6)cc5)ccc4[nH]c(=O)n3c2=O)cc1
Ki [1]: 1570 nM

SMILES: Cc1ccc(-n2nc3c4cc(Br)ccc4[nH]c(=O)n3c2=O)cc1
Ki [1]: 0.47 nM

SMILES: O=c1[nH]c2ccc(Br)cc2c2nn(-c3ccccc3F)c(=O)n12
Ki [1]: 0.2 nM

SMILES: O=c1[nH]c2ccc(Br)cc2c2nn(-c3ccc(Cl)cc3)c(=O)n12
Ki [1]: 0.6 nM

SMILES: Cc1ccc(-n2nc3c4cc(Cc5ccsc5)ccc4[nH]c(=O)n3c2=O)cc1
Ki [1]: 0.23 nM

More lines, now with the values ahead:

Ki [1]: 0.53 nM
SMILES: Cc1ccc(-n2nc3c4cc(CCc5ccccn5)ccc4[nH]c(=O)n3c2=O)cc1

Ki [2]: 0.68 nM | Ratio Ki [3]: 3 | Ki [1]: 0.2 nM | Ki [4]: 4.4 nM | Ki [5]: 2.3 nM | Ki [6]: 9.1 nM | Ratio Ki [7]: 13
SMILES: Cc1ccc(-n2nc3c4cc(CCc5cccnc5)ccc4[nH]c(=O)n3c2=O)cc1

Ki [1]: 0.17 nM
SMILES: Cc1ccc(-n2nc3c4cc(CCc5ccncc5)ccc4[nH]c(=O)n3c2=O)cc1

Ki [1]: 1 nM
SMILES: Cc1ccc(-n2nc3c4cc(Cc5ccccc5)ccc4[nH]c(=O)n3c2=O)cc1

Ki [2]: 0.14 nM | Ratio Ki [3]: 5 | Ki [1]: 0.94 nM | Ki [4]: 1.7 nM | Ki [5]: 0.71 nM | Ki [6]: 3.6 nM | Ratio Ki [7]: 26
SMILES: Cc1ccc(-n2nc3c4cc(CCc5ccsc5)ccc4[nH]c(=O)n3c2=O)cc1

Ki [2]: 3.6 nM | Ki [1]: 4 nM | Ki [4]: 65 nM | Ki [5]: 9.7 nM | Ki [6]: 66 nM | Ratio Ki [8]: 18
SMILES: Cc1ccc(-n2nc3c4cc(CCc5ccccc5)ccc4[nH]c(=O)n3c2=O)cc1

Ki [1]: 12.4 nM
SMILES: Cc1ccc(-n2nc3c4cc(CCc5cccc(O)c5)ccc4[nH]c(=O)n3c2=O)cc1
